Source: ChEMBL document CHEMBL4706643 (J Med Chem, 2021)
Entries after “also recorded” stand apart in the source; their conditions may differ. Activity calls are given as the source filed them. No cut-off for these calls is given here.

Key:
[1] = biological target: T1, Solute carrier organic anion transporter family member 1B1 (Homo sapiens, UniProt Q9Y6L6); test: Inhibition of OATP1B1 (unknown origin) mediated [3H]-estrone sulfate uptake expressed in human HepG2 cells; format: cell-based
T1 sequence (Q9Y6L6 whole entry): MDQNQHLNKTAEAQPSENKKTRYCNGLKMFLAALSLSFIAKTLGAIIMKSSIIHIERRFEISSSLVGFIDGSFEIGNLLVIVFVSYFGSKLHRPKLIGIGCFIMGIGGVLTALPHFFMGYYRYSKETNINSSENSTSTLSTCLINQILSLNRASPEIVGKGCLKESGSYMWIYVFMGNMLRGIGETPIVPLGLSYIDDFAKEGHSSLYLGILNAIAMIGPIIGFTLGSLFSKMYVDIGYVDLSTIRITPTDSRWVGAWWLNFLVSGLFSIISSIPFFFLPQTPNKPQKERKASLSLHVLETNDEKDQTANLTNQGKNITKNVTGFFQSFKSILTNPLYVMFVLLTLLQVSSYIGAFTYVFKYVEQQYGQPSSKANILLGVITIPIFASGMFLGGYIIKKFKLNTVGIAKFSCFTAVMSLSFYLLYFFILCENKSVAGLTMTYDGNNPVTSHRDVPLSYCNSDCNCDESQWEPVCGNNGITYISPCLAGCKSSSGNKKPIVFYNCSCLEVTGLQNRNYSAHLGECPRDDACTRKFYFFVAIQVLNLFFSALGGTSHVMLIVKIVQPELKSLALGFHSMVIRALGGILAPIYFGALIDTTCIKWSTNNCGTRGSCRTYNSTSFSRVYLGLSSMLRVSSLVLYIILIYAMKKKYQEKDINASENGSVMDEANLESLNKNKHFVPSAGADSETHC

[2] = Half life in C57BL/6 mouse at 10 mg/kg, po; format: ADME, organism-based; settings: in vivo
How it was run: (§1)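 Male C57BL/6 mice (n = 3), single dose IV 5 mg/kg, IP 10 mg/kg or PO 10 mg/kg in DMSO:cremophor:0.9% NaCl 5:5:90; plasma parameters reported as means.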

Hepatitis B virus [3] = test: Antiviral activity against HBV infected in human HepG2-NTCP cells assessed as reduction in HBV viral transcription at 10 uM treated 3 days post infection by northern blot analysis; format: functional, organism-based; settings: time 3.0 day
How it was run: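 Infected HepG2-NTCP cells given compound either with the HBV inoculum or at dpi 3–5; RNA extracted with TRIzol, run on 1.0% agarose–formaldehyde/MOPS gel. Northern blot as for Southern, probed with DIG-labelled full-length HBV genome plus DIG-labelled GAPDH probe.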

Hepatitis B virus [4] = test: (§2) Antiviral activity against HBV genotype B infected in human HepG2-NTCP cells assessed as reduction in HBeAg secretion at 2 uM cells inoculated with virus for 4 hrs at room temperature and 37 degree C for 24 hrs followed inoculum changed with PMM medium for every 2 days until day 5 post infection by ELISA; format: functional, organism-based; settings: time 28.0 hrs
How it was run: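 HepG2-NTCP cells seeded 4–6 h, then primary maintenance medium 20–24 h; virus inoculum plus compound dilutions 4 h at room temperature, then 37 °C 24 h; medium changed every 2 days to PMM with 2% FBS until day 5 post infection. Secreted HBeAg measured by ELISA; IC50 by nonlinear regression from six or more points, three repeats.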

[5] = Cmax in C57BL/6 mouse at 10 mg/kg, ip; format: ADME, organism-based; design: route intraperitoneal, dose 10 mg/kg; settings: in vivo; how it was run: as §1
[6] = Intrinsic clearance in rat liver microsomes at 1 uM preincubated for 5 mins followed by NADPH addition and measured upto 60 mins by LC-MS analysis; format: ADME, Microsome; settings: time 65 min, read-out: CLH
Hepatitis B virus [7] = test: as §2, with “HBV” for “HBV genotype B”, “HBV cccDNA levels” for “HBeAg secretion at 2 uM”, “DIG-labelled probe based southern blot analysis” for “ELISA”; format: functional, organism-based; settings: time 28.0 hrs
How it was run: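 HepG2-NTCP cells infected with compound added together with HBV inoculum; DNA harvested day 5 post infection by modified Hirt extraction. Southern blot on 1.2% agarose, UV cross-linked, hybridised at 50 °C overnight with DIG-labelled full-length genotype D HBV genomic probe; chemiluminescent detection; 3.2, 2.1 and 1.7 kb HBV fragments as markers.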

[8] = Intrinsic clearance in mouse liver microsomes at 1 uM preincubated for 5 mins followed by NADPH addition and measured upto 60 mins by LC-MS analysis; format: ADME, Microsome; settings: read-out: CLH
How it was run: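 Human or mouse liver microsomes, final 1 mg/mL in 0.05 M phosphate buffer pH 7.4; compound final 1 μM, preincubated 37 °C 5 min, started with 1 mM NADPH; sampled at 0, 5, 15, 30, 60 min, methanol quench, −20 °C 1 h, centrifuged, supernatant by LC–MS.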

[9] = biological target: T2, Hepatic sodium/bile acid cotransporter (Homo sapiens, UniProt Q14973); test: Inhibition of human NTCP-mediated [3H]-TCA uptake expressed in human HepG2 cells incubated for 2 hrs followed by substrate addition and measured for 10 mins by microbeta liquid scintillation counter analysis; format: cell-based
T2 sequence (Q14973 whole entry): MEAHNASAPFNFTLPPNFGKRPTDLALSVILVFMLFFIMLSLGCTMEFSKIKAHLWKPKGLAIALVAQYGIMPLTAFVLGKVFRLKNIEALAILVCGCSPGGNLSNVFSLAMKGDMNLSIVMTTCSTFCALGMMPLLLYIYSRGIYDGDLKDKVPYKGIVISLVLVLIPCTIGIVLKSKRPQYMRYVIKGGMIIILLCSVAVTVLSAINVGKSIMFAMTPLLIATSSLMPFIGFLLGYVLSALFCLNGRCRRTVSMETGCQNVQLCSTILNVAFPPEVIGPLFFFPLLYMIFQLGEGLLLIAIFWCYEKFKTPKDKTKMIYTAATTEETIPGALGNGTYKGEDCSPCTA
How it was run: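 HepG2 cells expressing NTCP (human, mouse, monkey or tree shrew) seeded 4–6 h, PMM 20–24 h; compound 2 h, then Na+ Ringer's buffer with 2 μM 3H-TCA, 37 °C 10 min; PBS washes, lysis in 1% Triton X-100, scintillation counting. Single-concentration lines at 2 μM.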

[10] = Tmax in C57BL/6 mouse at 10 mg/kg, po; format: ADME, organism-based; settings: in vivo; how it was run: as §1
[11] = biological target: T2, Hepatic sodium/bile acid cotransporter; test: Inhibition of human NTCP expressed in human HepG2 cells assessed as decrease in NTCP surface expression at 2 uM incubated for 2 hrs by DAPI staining based analysis; format: cell-based; settings: hepg2, 2 h, 2 h
How it was run: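 HepG2-NTCP cells treated 2 h with DMSO, compound or TLCA at 2 μM, then immunostained for NTCP to assess cell-surface distribution.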

[12] = Bioavailability in C57BL/6 mouse at 10 mg/kg, ip; format: ADME, organism-based; settings: in vivo; how it was run: as §1
[13] = AUC (0 to infinity) in C57BL/6 mouse at 10 mg/kg, po; format: ADME, organism-based; design: route oral, time infinity, dose 10 mg/kg; settings: in vivo
How it was run: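 Male C57BL/6 mice, n = 3, dosed IV at 5 mg/kg, IP at 10 mg/kg or by oral gavage (PO) at 10 mg/kg. All doses formulated in DMSO:cremophor:0.9% NaCl = 5:5:90. AUC from time zero to infinity (h*ng/mL) was derived from plasma drug levels and is reported as the mean of the males.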

[14] = Immunosuppressive activity in C57B/L mouse spleen T cells assessed as inhibition of anti-CD3 induced T cell proliferation incubated for 48 hrs by CFSE staining based flow cytometric analysis; format: tissue-based
How it was run: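 Spleen T cells from adult C57B/L mouse, CFSE-labelled, cultured in RPMI-1640 on anti-CD3-coated wells with compound or DMSO; stained with PE-anti-CD4 before flow cytometric proliferation analysis. Legend gives 48 h stimulation, methods 72 h; 2 μM compounds.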

CC[C@@H]1NC(=O)[C@H]([C@@H]2O[C@@H](Sc3cccc(OCc4ccccc4)c3)C[C@H]2C)N(C)C(=O)[C@H](C(C)C)N(C)C(=O)[C@H](CC(C)C)N(C)C(=O)[C@H](CC(C)C)N(C)C(=O)[C@@H](C)NC(=O)[C@H](C)NC(=O)[C@H](CC(C)C)N(C)C(=O)[C@H](C(C)C)NC(=O)[C@H](CC(C)C)N(C)C(=O)CN(C)C1=O
IC50 [1]: 2270 nM
half-life [2]: 5.65 h
Activity (Hepatitis B virus [3]): inactive
Activity (Hepatitis B virus [4]): Active
Cmax [5]: 12400 ng/mL
microsomal CLint at 1 µM [6]: 2.2 µL/min/mg
Activity (Hepatitis B virus [7]): Dose-dependent effect
microsomal CLint at 1 µM [8]: 4.1 µL/min/mg
IC50 [9]: 66 nM
Tmax [10]: 1 h
inhibition (INH) [11]: Active; also recorded: Not Active
bioavailability [12]: 110%
AUC(0-inf) [13]: 14500 ng·h/mL
Activity [14]: Non-Toxic
